Test: Toxicity liver stage against HepG2, at 10uM
Format: cell-based
Design: test concentration 10 uM, cell line HepG2-A16-CD81EGFP
Conditions: human, HepG2-A16-CD81EGFP cells; read-out: INHIBITION
Procedure, shortened: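 Uninfected HepG2-A16-CD81EGFP cells, 3 × 10^3 per well, 1536-well, plated on prespotted compound at 10 μM final, parasite-free screening media added to match infected plates; puromycin 10 μM positive, DMSO 0.5% negative; run in parallel with 48 h PbLuc assay at 37 °C, 5% CO2; viability by CellTiter-Glo luminescence, normalized to controls.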
`CS(=O)(=O)c1ccc(Cl)c(NC(=O)NCCC2=CCCCC2)c1` gave a cytotoxicity at 10 µM of 0.0793%. In the case of `CCC1CN(CC(=O)NCCN2CCCCCC2)c2ccccc2S1` (centres undefined), the cytotoxicity at 10 µM is reported as -1.14%. With `O=C(c1cccnc1)N1CCN(c2ccc(-n3cccc3)nn2)CC1` the cytotoxicity at 10 µM was -9.73%. `Cc1cnc(N2CCOC3(CCCN(c4ncccn4)C3)C2)nc1` (centres undefined) showed a cytotoxicity at 10 µM of 9.19%. With `Cc1cccc(CN2CCC3(CCCN(Cc4cnn(C)c4)C3)C2=O)n1` (centres undefined) the cytotoxicity at 10 µM was 6.02%. `O=C(c1ccsc1)N1CCc2c(CN3CCCC3)n[nH]c2C1` gave a cytotoxicity at 10 µM of 5.04%. Molecule `CC1=N[C@@]2(CC[C@@H]3CN(C(=O)Nc4ccc(F)cc4)C[C@@H]32)C(=O)N1C` has a cytotoxicity at 10 µM of 8.1%. `Cc1occc1C(=O)N1CCC2(CC1)CC(c1cccnc1)C(=O)N2C` (centres undefined) gave a cytotoxicity at 10 µM of -7.09%. `CC(C)NC(=O)N1CCN(S(=O)(=O)C2CC2)CC2(CC(=O)N(C)C2)C1` (centres undefined) gave a cytotoxicity at 10 µM of 1.11%. `Cn1nnc(NCc2ccc(-c3ccc(Br)cc3)o2)n1` showed a cytotoxicity at 10 µM of -11.1%. `COCCC(=O)N1CCC(c2nnc(-c3ccsc3)o2)CC1` showed a cytotoxicity at 10 µM of 9.09%. With `Cc1ccnc(C2(C)CCCN2S(=O)(=O)c2c(C)noc2C)n1` (centres undefined) the cytotoxicity at 10 µM was 0.795%. `Cc1cc(C)n(-c2nc(C(=O)NCCS(=O)(=O)N3CCCCC3)cs2)n1` showed a cytotoxicity at 10 µM of -10.3%. With `CS(=O)(=O)N1CC(c2nc(N)ncc2-c2ccc(F)cc2)C1` the cytotoxicity at 10 µM was -3.49%. Molecule `Cc1cc(=O)[nH]c(=O)n1Cc1ncc(-c2ccccc2C(=O)O)s1` has a cytotoxicity at 10 µM of 2.71%. For `COCCC(=O)N1CCC(c2ncncc2-c2ccnc(N)c2)C1` (centres undefined), the cytotoxicity at 10 µM was -2.68%. In the case of `c1nc(C2CCCCO2)ncc1CN1CCOCC1` (centres undefined), the cytotoxicity at 10 µM is reported as -8.45%. `CNC(=O)C1(CCCc2ccncc2)CCCN1` (centres undefined) gave a cytotoxicity at 10 µM of -6.46%. Work on `Cc1ccccc1S(=O)(=O)Cc1nsc(N(C)C)n1` yielded a cytotoxicity at 10 µM of -4.45%. Molecule `COc1c(C2CCCN2c2ncnc3ccsc23)c(C)nn1C` (centres undefined) has a cytotoxicity at 10 µM of 18.6%. `Cc1cc(C(=O)Nc2cc(C3CC3)n[nH]2)c2c(C)nn(C)c2n1` gave a cytotoxicity at 10 µM of -2.14%. Work on `CC(C)C(NC(=O)Cc1ccccc1)C(=O)NCc1ccc(O)nc1` (centres undefined) yielded a cytotoxicity at 10 µM of 0.833%. `CC(C)C(C)N(C(=O)Cn1nc2n(c1=O)CCCCC2)C1CC1` (centres undefined) showed a cytotoxicity at 10 µM of -5.77%. `c1ccc2nc(N3CCCCC3)c(NCc3nnc4n3CCC4)nc2c1` gave a cytotoxicity at 10 µM of 2.48%. For `CCCc1n[nH]c(C2CN(Cc3ncc[nH]3)CCO2)n1` (centres undefined), the cytotoxicity at 10 µM was 4.69%. `CC(C)(C)NC(=O)CNC(=O)c1cccnc1Oc1cccnc1` showed a cytotoxicity at 10 µM of 4.11%. `Cc1csc(CN(C)C(=O)Nc2cnn(CC3CCCO3)c2)n1` (centres undefined) gave a cytotoxicity at 10 µM of -3.28%. `CS(=O)(=O)CCC(=O)NC1CC(c2cccc(Cl)c2)C1` (centres undefined) showed a cytotoxicity at 10 µM of 1.36%. `N#Cc1cccnc1NC1CCN(c2ccccc2OC(F)F)C1=O` (centres undefined) gave a cytotoxicity at 10 µM of 6.37%. For `CCCN(C(=O)c1csnn1)C1CCCN(Cc2ccccc2)C1` (centres undefined), the cytotoxicity at 10 µM was -4.38%. `N#Cc1cccc(OCCCN2CCN(C(=O)c3ccoc3)CC2)c1` showed a cytotoxicity at 10 µM of 3.57%. With `CC(C)=CCS(=O)(=O)Cc1nc(C(C)C)no1` the cytotoxicity at 10 µM was 10.8%. Work on `COC(=O)NCc1ccc(NC(=O)CC2=CCCCC2)cc1` yielded a cytotoxicity at 10 µM of 2.97%. In the case of `CSc1nc(C2CC2)nc(C)c1C(=O)NCc1ncc(C)o1`, the cytotoxicity at 10 µM is reported as -3.71%. With `CNC(=O)CCc1cccc(OC2CCCC2)c1` the cytotoxicity at 10 µM was -0.408%. Molecule `Cc1cc(C)n(C2CN(c3ncnc4c3CCC4)C2)n1` has a cytotoxicity at 10 µM of 8.09%. With `CSc1[nH]c(=O)c(C(=O)N2CCCC2C2CCCC2)cc1C#N` (centres undefined) the cytotoxicity at 10 µM was 5.58%. `Cc1cc(CNC2(c3ccccc3)CCCCC2)on1` gave a cytotoxicity at 10 µM of 0.643%. In the case of `Cc1ccc(SC2CCCC2)c(C(=O)NCc2n[nH]c(=O)[nH]2)c1`, the cytotoxicity at 10 µM is reported as -38.4%. Molecule `CC(NCC(=O)NCC(=O)Nc1ccc(F)cc1)c1cccs1` (centres undefined) has a cytotoxicity at 10 µM of 6.02%. Molecule `CCOc1ncccc1CNC(=O)N1CCCC1c1cc(C)no1` (centres undefined) has a cytotoxicity at 10 µM of 23.7%. `COc1ccc(CC(=O)N2CCCCC2Cn2cccn2)cc1OC` (centres undefined) showed a cytotoxicity at 10 µM of -12.4%. For `COc1ccccc1C(O)CNc1nccc(-c2ccc(C)nc2C)n1` (centres undefined), the cytotoxicity at 10 µM was 8.95%. For `Cc1ccc([C@@H]2CN(S(=O)(=O)c3ccccc3)C[C@H]2N(C)C)cc1`, the cytotoxicity at 10 µM was -4.44%. `CCc1ncc(-c2cn(CCSc3ncn[nH]3)nn2)cn1` gave a cytotoxicity at 10 µM of 1.41%. `CCN1CC2(CCN(CCOc3ccc(F)cc3)CC2)CC1=O` showed a cytotoxicity at 10 µM of 8.12%. Work on `CS(=O)(=O)c1ncc(CN2CCCC(C(N)=O)C2)n1CC1CCCCC1` (centres undefined) yielded a cytotoxicity at 10 µM of -2.35%. `CCc1ncc(CN2CCCC3(CCC(=O)N(CCC(C)C)C3)C2)cn1` (centres undefined) gave a cytotoxicity at 10 µM of -7.66%. For `COc1ccc(OC)c2c(C)cc(N(C)CCO)nc12`, the cytotoxicity at 10 µM was 6.36%. With `CC(C)OC(=O)N1CCCC2(CCC(=O)N(CCc3c[nH]cn3)C2)C1` (centres undefined) the cytotoxicity at 10 µM was -3.73%. `CC(C)(C)n1cc(C2=CCN(CCN3CCCCCC3)CC2)cn1` gave a cytotoxicity at 10 µM of -0.481%. `Cc1cc(C)nc(N(C)CCN(C)C2CCCC2)n1` gave a cytotoxicity at 10 µM of -5.88%. Molecule `Cc1ccncc1-n1cc(CCO)cn1` has a cytotoxicity at 10 µM of -2.51%. `Cc1ccc(CN2CCNC(=O)C2CC(=O)N2CCSCC2)o1` (centres undefined) showed a cytotoxicity at 10 µM of 4.48%.

— ChEMBL document CHEMBL4513216, “Probing the Open Global Health Chemical Diversity Library for Multistage-Active Starting Points for Next-Generation Antimalarials” (ACS Infect Dis, 2020)
